Rows were chosen to be rich in hits. Some 9.4% of all compounds tested hit in one or more screens of this group.
SKKanGAS inh – SKKanGAS growth inhibition. S. pyogenes SKKanGAS, kanamycin growth, BacTiter-Glo, 6 h. inhibition, % at 7.5 µM. 1.3% of 300,000 active. AID 1662;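 active means mean replicate score, as percent of positive control median, at least 50; inconclusive means mean below 50 but one replicate at or above 50; inactive means mean and every replicate below 50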;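 further: strain carries kanamycin resistance gene driven by streptokinase promoter and grows in 40 µg/ml kanamycin; loss of luminescence reflects streptokinase promoter inhibition or plain growth inhibition; 0% = median of DMSO wells and 100% = positive control at its reference dose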
Mdm2-MdmX inh – inhibitors of human Mdm2/MdmX interaction; inhibition, % at 8 µM; O15151+Q00987; 3% of 330,000 active; SaOS-2 split-luciferase Mdm2/MdmX complementation, luminescence;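 active means inhibition of at least 50% at 8 µM in the primary screen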
Target sequence (O15151 whole entry, looked up): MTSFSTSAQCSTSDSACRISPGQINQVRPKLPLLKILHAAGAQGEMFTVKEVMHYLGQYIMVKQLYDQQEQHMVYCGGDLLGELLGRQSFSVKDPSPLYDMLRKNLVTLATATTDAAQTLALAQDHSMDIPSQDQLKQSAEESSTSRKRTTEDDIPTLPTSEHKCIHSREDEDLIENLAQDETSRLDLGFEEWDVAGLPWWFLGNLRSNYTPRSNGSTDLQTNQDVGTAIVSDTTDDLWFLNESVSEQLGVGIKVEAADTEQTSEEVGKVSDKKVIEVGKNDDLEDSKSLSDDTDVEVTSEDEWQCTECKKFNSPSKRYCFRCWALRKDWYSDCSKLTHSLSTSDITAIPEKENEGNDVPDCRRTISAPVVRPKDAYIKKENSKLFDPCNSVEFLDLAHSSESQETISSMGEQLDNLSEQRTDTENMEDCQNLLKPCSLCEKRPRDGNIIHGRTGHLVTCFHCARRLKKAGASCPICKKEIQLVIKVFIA
Target sequence (Q00987 whole entry, looked up): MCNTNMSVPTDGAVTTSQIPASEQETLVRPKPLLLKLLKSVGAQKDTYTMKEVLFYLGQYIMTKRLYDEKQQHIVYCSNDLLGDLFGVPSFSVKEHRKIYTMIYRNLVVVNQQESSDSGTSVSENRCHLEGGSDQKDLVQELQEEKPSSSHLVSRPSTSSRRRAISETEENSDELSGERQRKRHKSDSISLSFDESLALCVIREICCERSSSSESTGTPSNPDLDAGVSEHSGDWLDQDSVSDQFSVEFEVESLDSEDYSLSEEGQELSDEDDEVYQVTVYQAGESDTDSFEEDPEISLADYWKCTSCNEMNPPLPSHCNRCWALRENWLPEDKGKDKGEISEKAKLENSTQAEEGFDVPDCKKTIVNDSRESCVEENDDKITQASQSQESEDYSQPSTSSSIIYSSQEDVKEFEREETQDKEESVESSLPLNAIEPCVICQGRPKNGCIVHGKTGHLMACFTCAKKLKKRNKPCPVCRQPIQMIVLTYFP
Lmaj promast – inhibitors of Leishmania major promastigote growth. Leishmania major promastigotes, resazurin fluorescence viability. inhibition, % at 10 µM. 9% of 200,000 active; in the data active means inhibition above about 50%;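 further: promastigotes grown with compound for 44 hours at 28 °C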
Beta cell apopt – beta cell apoptosis inhibition. INS-1E cytokine-induced death, ATP luminescence, 48 h; percent of positive-control rescue, neutral wells zero. protection from apoptosis, % (test concentration not listed). 0.8% of 300,000 active. AID 435005;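 active means Every replicate reaches about 75%, or at least half do and their mean reaches it too, limit read from the data; inconclusive means At least half of replicates reach the limit but their mean does not; inactive means Under half of replicates reach the limit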;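 further: 0% = cytokine-treated negative control wells and 100% = positive control rescue; higher means more ATP so stronger rescue from cytokine killing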
T cruzi inh – blocks replication of Trypanosoma cruzi; T. cruzi beta-gal in NIH3T3, luminescence, 90 h; inhibition, % (concentration not given with the values); 1.4% of 300,000 active;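 active means mean inhibition across valid replicates above about 55%, limit read from the data; inconclusive means mean below that limit but half or more replicates reach it; inactive means mean below it, under half of replicates reach it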;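 further: signal also drops with host cell toxicity which is not excluded here; 0% = plate median of DMSO wells and 100% = zero luminescence signal; higher percent means less beta-gal luminescence so fewer parasites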
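Assay system: NIH/3T3 fibroblasts plus reporter T. cruzi. Amount: NIH/3T3 cells, 5,000 per well. Buffer or medium: DMEM, 2% fetal bovine serum. Doses: compound pinned at 50 nL/well, DMSO. Schedule: ≥90 h infection period, 3 h prior cell attachment. Signal: luminescent β-galactosidase signal after 60 min lysis. Read-out: parasite load inhibition, %.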
CSC inhib – cancer stem cell inhibition; cancer stem cell-like cells viability, luminescence; inhibition, % at 7.5 µM; 1.1% of 300,000 active; in the data active means inhibition above about 75%; inconclusive means no clear call, values can overlap the other calls; tested in HMLE shEcad cells
Active calls of the source: *; ? = inconclusive; . = no result shown.

SMILES	SKKanGAS inh	Mdm2-MdmX inh	Lmaj promast	Beta cell apopt	T cruzi inh	CSC inhib
COc1ccc2nc(NC(=O)CSCC(=O)Nc3cc(C)on3)sc2c1	-10.8	1.6	.	9.4	-2.3	-14.2
O=C(CCC1CCCN(Cc2ccncc2)C1)NCc1ccc(F)c(F)c1 (stereo not given)	-0.3	-9.7	91.7*	.	56.5*	31.4
COC1CCN(Cc2cn(Cc3ccccc3)nc2-c2cc3ccccc3o2)CC1	-11.5	26.5	50.5*	8.4	27.4	22.3
COc1ccc(OCC(=O)NNC(=O)c2ccccn2)cc1	-3.6	27.6	-3.8	-0.6	-9.6	9.3
CCN(CC)c1ccc(/C=N/N=C(c2ccccc2)c2ccccc2)c(O)c1	-4.9	7.2	-1.2	12.6	27.7	61.3
O=C(NCC1CCCO1)C(c1cccs1)N(Cc1ccccc1Cl)C(=O)c1ccc(-c2ccccc2)[nH]1 (stereo not given)	26.9	40.9	99.8*	.	74.2*	.
CN1CCN(S(=O)(=O)c2cccc3nsnc23)CC1	0.7	22.2	.	0.7	-2.7	-11.6
O=C(/C=C/c1ccccc1Cl)NC(=S)Nc1ccccc1C(=O)NC1CCCCC1	2.9	4.5	97.7*	-7.1	-5.0	-4.4
O=C(CCc1ccccc1)Nc1ccc2c(c1)OCCO2	-1.7	-76.2	-3.3	-4.4	5.1	-3.6
COc1cc(N2CCCC2)c(OC)cc1/C=C1/NC(=S)NC1=O	-0.9	4.3	96.4*	7.3	-10.8	8.8
COc1ccc(/C=N/NC(=O)C(=O)NCc2cccnc2)cc1	11.8	2.9	1.8	-0.1	-6.0	-7.2
Cc1ccccc1Sc1ccc(N)cn1	3.4	5.2	.	.	10.5	1.8
CC(=O)c1ccc(NC(=O)c2ccc(S(=O)(=O)N3CCCC3)cc2)cc1	0.9	17.8	98.0*	0.4	3.4	-9.3
COC(=O)C1=C(C)Nc2c(c(=O)n(C)c(=O)n2C)C1c1ccc(C)cc1 (stereo not given)	.	11.8	-9.2	-0.7	0.4	3.9
COc1ccc(N=Nc2cc(-c3ccccc3)ccc2O)cc1	55.8*	-39.3	.	-8.4	-13.7	19.2
CCn1c(C)nc2cc(C(=O)OC(C(F)(F)C(F)F)C(F)(F)C(F)F)ccc21	-15.0	-12.0	100.2*	104.1*	20.7	37.0
Cc1cccc(C)c1NS(=O)(=O)c1cc2c3c(c1)CC(=O)N3CCC2	-11.2	18.9	.	-5.7	1.5	3.9
COc1cc(NC(=O)CSc2nccc(C)n2)c(C)cc1[N+](=O)[O-]	9.8	0.3	1.2	.	-1.2	-0.1
Cc1cc(Cl)ccc1OCC(=O)N1CC(C)CC(C)C1 (stereo not given)	-0.3	0.3	3.0	-3.0	6.5	1.0
Oc1ccc(/C=N/Nc2nc(N3CCCC3)nc(N3CCCC3)n2)cc1O	-5.3	-10.3	2.6	20.9	4.2	11.6
COc1cccc(Oc2cncnc2-c2ccc(OC)cc2O)c1	5.5	3.1	93.2*	-5.2	26.3	.
Cc1ccc2c(c1)N(CC(=O)NCCCN1CCOCC1)C(=O)C(C(C)C)O2 (stereo not given)	30.9	-15.0	.	-0.8	-8.8	-5.4
CC(C)CC(N)C(=O)OCc1ccc([N+](=O)[O-])cc1 (stereo not given)	-0.9	-14.6	.	-3.9	-20.1	-4.1
COc1cccc(N(CC(=O)N2CCCC2)S(C)(=O)=O)c1	-0.4	18.0	.	.	-0.5	-2.3
CN1CCN(C(=O)CCN2C(=O)/C(=C\c3ccc(F)cc3)SC2=S)CC1	.	25.1	.	1.1	.	11.3
SMILES	SKKanGAS inh	Mdm2-MdmX inh	Lmaj promast	Beta cell apopt	T cruzi inh	CSC inhib
CCN(CC)c1ccc(-c2nn3c(-c4cccnc4)nnc3s2)cc1	67.6*	.	20.4	.	-0.3	.
NC(=O)c1ccsc1NC(=O)c1ccc(S(=O)(=O)N2CCCC2)cc1	1.3	17.7	56.0*	0.4	-17.7	0.9
O=Cc1cccc(OC(=O)Nc2ccccc2)c1	-5.8	20.6	.	1.5	-3.0	-2.6
N#CC1(NC(=O)CN2c3cccc4cccc(c34)S2(=O)=O)CCCCC1	-0.1	-20.1	.	-1.0	7.6	-6.7
O=C(Cc1ccc(Cl)cc1)N1CCC2(CC1)NCCc1[nH]cnc12	6.9	-40.3	.	-8.2	-6.9	16.4
Cc1nc(SCC(=O)N2CCN(c3ccccn3)CC2)c(C#N)c(C)c1C	.	3.4	.	-6.6	.	-5.0
CCn1ccnc1CN1CCc2c([nH]c3ccccc23)C1CC(C)C (stereo not given)	19.0	14.3	42.9	-4.9	40.7	-6.0
COc1ccc(NC(=O)Cc2nnc(SCC(=O)NC3CCCCC3)n2C)cc1	4.0	-22.4	.	-3.6	4.4	-4.8
COc1ccccc1OCC(=O)Nc1cc(S(=O)(=O)N2CCCCC2)ccc1N1CCCCC1	3.8	10.0	98.0*	8.8	20.3	-0.2
Cc1c(C(=O)Nc2cc(S(=O)(=O)N3CCOCC3)ccc2N2CCOCC2)oc2ccccc12	8.7	29.9	45.4	12.7	74.7*	7.7
CC[C@H](C)[C@@H](NC(=O)O[C@@H]1C(=O)c2cc(OC)ccc2O[C@H]1c1ccc(OC)c(Br)c1)C(=O)OC	.	24.8	3.7	-1.1	.	18.3
Cc1ccc2c(c1)c1n[nH]c(=S)nc1n2CCc1ccccc1	0.4	5.2	.	8.8	68.6*	-9.9
CC(C)CCNC(=O)C1CCN(S(=O)(=O)c2ccc(-n3cnnn3)cc2)CC1	-5.0	12.2	.	2.3	-1.0	45.6
Cc1ccc(C)c(Cn2c(=O)n(C)c(=O)c3sccc32)c1	-1.9	1.7	.	-6.7	4.8	-4.7
Cc1ccc2nc(N(CCCN(C)C)C(=O)c3ccc(S(=O)(=O)N4CCCCCC4)cc3)sc2c1	?	40.6	.	12.6	60.1*	1.2
Cc1ccc(S(=O)(=O)N(CC(=O)N2CCN(c3ccccc3F)CC2)C2CCCCC2)cc1	3.0	-10.6	96.8*	2.9	11.3	.
Cc1cnc(C(=O)OCC(=O)N2c3ccccc3NC(=O)C2(C)C)cn1	-4.5	28.9	7.5	.	-0.7	-10.2
COc1ccccc1CC(NC(C)=O)C(=O)NC1CCN(S(=O)(=O)c2ccccc2)CC1 (stereo not given)	-2.4	-5.3	.	.	5.9	.
O=C(NC1CCCC1)c1cccc2c1C(=O)c1ccc(/C=C/c3ccccc3)cc1S2(=O)=O	.	-18.9	.	4.8	.	18.1
CCNC(=S)N1CCc2cc(OC)c(OC)cc2C1COc1ccc(OC)cc1 (stereo not given)	-2.0	-11.0	68.1*	-0.1	9.5	-4.9
Cn1cccc1/C=C1\Cc2ccccc2C1=O	1.8	-96.0	-1.6	-0.3	-11.9	1.3
O=C(O)Cc1ccc(S(=O)(=O)Nc2ccccc2C(=O)O)cc1	2.0	37.3	0.0	-5.0	-17.9	-7.8
CC1CCN(S(=O)(=O)c2cc(C(=O)N3CCN(c4ncccn4)CC3)ccc2Br)CC1	0.6	32.8	85.3*	-2.5	13.1	-4.3

Screens: PubChem, several laboratories
